NR2E3 ag-1: NR2E3 (human) agonism | Q9Y5X4 | GST-NR2E3/biotin-RetCOR TR-FRET, 1536-well | inhibition of corepressor binding, % at 4.78 µM | 0.12% of 320,000 active | AID 2300;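 active means percent inhibition above the cutoff of mean plus 3 SD of all tested compounds, set per screening campaign, cut at about 20% in these data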;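 further: 0% = DMSO wells and 100% = biotin wells as full block of FRET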
Target sequence (Q9Y5X4 whole entry, looked up): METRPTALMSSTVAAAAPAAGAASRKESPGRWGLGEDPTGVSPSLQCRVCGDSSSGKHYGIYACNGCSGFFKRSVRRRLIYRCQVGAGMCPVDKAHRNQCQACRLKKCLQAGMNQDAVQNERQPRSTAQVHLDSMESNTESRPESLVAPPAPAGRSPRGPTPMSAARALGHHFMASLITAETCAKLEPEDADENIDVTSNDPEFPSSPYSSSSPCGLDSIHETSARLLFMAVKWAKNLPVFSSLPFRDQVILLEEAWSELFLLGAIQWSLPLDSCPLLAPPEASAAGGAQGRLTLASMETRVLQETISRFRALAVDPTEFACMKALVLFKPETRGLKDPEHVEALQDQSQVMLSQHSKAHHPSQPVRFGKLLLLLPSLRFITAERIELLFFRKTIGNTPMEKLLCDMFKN
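Material: NR2E3–RetCOR corepressor complex / Incubation: Compound–protein incubation for 5 h at 4 °C / Dosing: compound at 4.8 µM, single dose / Detection: time-resolved FRET / Benchmarks: high control biotin, low control 0.6% DMSO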
Neddylation inh: blocks human cullin neddylation. P61081+Q13564. TR-FRET cullin neddylation, biochemical. calls only at 25 µM. 0.58% of 360,000 active. AID 651699; in the data active means inhibition above about 36%
PG9 binder: PG9 antibody binding by small molecule; 0.43% of 360,000 active; inhibition, % at 6.7 µM; TR-FRET gp120-PG9 antibody binding; in the data active means inhibition above about 8.5%
NR2E3 ag-2: human photoreceptor-specific nuclear receptor agonism; Q9Y5X4; CHO-S Gal4-NCOR/VP16-NR2E3 two-hybrid, luciferase; inhibition of corepressor binding, % at 3.98 µM; 0.35% of 360,000 active; AID 602229;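 active means inhibition above the mean of all tested compounds plus 3 SD, cut at about 70% in these data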;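 further: 0% = DMSO with NR2E3 transfected cells and 100% = cells lacking NR2E3 construct; higher means lower luciferase signal from less NR2E3 corepressor binding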
Rev-erbA mod: modulators of human Rev-erb alpha DNA binding; P20393; Rev-erbα–FITC-DNA binding, fluorescence polarization, 90 min; activity, % at 10 µM; 0.79% of 370,000 active;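 active means activity above about 14%, limit read from the data; passing the limit was not always enough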;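 further: 0% = DMSO wells with 35 nM protein and 100% = DMSO wells with 750 nM protein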
PG9 bind confirm: confirmation of small molecules binding HIV-1 gp120 antibody PG9 | shares compounds with PG9 binder | TR-FRET PG9 antibody binding, biochemical | inhibition, % at 6.7 µM | 90% of 1,500 active; in the data active means inhibition above about 9%
PGV04 Ab binding: PGV04 control antibody binding, counter-screen | shares compounds with PG9 binder | TR-FRET PGV04 antibody-gp120 binding, biochemical | inhibition, % at 6.7 µM | 95% of 1,500 active | AID 651604; in the data active means inhibition above about 9.5%
PG9 bind DR: PG9 antibody binding, dose response; AID 651848; 95 tested, under 10 active; TR-FRET PG9 antibody-gp120 binding inhibition; IC50, µM; shares compounds with PG9 binder; in the data active means IC50 below about 10 µM
PGV04 binding DR: counter-screen for PG9 binders: binding to control antibody PGV04 | 20% of 95 active | TR-FRET binding to control antibody PGV04 | IC50, µM | AID 651937 | shares compounds with PG9 binder
PG126 binding DR: PG126 binding, dose response counter-screen; AID 651939; 20% of 95 active; IC50, µM; TR-FRET binding to antibody PG126, counterscreen; shares compounds with PG9 binder
Rev-erbA confirm: confirmation of modulators of human Rev-erb alpha DNA binding | shares compounds with Rev-erbA mod | Rev-erb alpha FITC-DNA binding, fluorescence polarization, 90 min | activation, % at 25 µM | 61% of 3,000 active;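 active means activation at or above a set limit, or at least 3 SD above the negative control mean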;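 further: 0% = 35 nM protein with DMSO and 100% = 750 nM protein high control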
RORg counter: counter-screen for Rev-erb alpha modulators: RORgamma DNA binding | shares compounds with Rev-erbA mod | purified RORgamma protein-FITC-DNA binding, fluorescence polarization | IC50, µM | 8% of 910 active;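 active means Compounds whose fitted half-maximal concentration for disrupting protein-DNA binding is below 10 micromolar; the record names Rev-erb in its text, so the target is in doubt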
* marks the source's active call; other numbers are inactive results; i = inactive; x = no result given. In the library only some 2% were active in any assay of this set; here they are far more common. Unless noted, no stated cut-off is given here; in the data, active means IC50 below about 9 µM; inactive means the rest.

SMILES	NR2E3 ag-1	Neddylation inh	PG9 binder	NR2E3 ag-2	Rev-erbA mod	PG9 bind confirm	PGV04 Ab binding	Rev-erbA confirm	others
CCCOc1ccc2cc(C(=O)NCc3ccccc3)c(=O)oc2c1	7	i	11*	-6	70*	38*	56*	29*
COc1ccc(CCn2c(S)nc3ccccc3c2=O)cc1	5	i	24*	-17	37*	42*	50*	8
Cc1cc(-c2sccc2Br)nc(-n2cccc2)n1	x	i	11*	3	50*	23*	32*	27*
COc1ccc2c(C)cc(=S)[nH]c2c1	x	i	19*	-11	-3	8.6*	9.5*	x
CNc1ncnc2c1ncn2[C@H]1CN(Cc2cccc3ccccc23)C[C@@H](CO)O1	x	i	0	-29	-3	x	x	x
COC(=O)c1c(C(=O)OC)c2ccccn2c1C(=O)c1ccccc1	2	i	0	-35	-3	x	x	x
Cc1ccccc1CSCC(=O)N1CCN(c2ccccc2)CC1	5	i	-2	-69	0	x	x	x
CCCS(=O)(=O)NC(=O)C1(C)CCN(C(=O)c2ccc(OC)c(F)c2)C1 (centres undefined)	x	i	x	-26	x	x	x	x
CC(=O)NN1C(=O)/C(=C\c2ccc(C)cc2)SC1=S	-2	i	-3	-6	4	x	x	x
COc1cc(F)ccc1-c1csc(C(C)(O)c2ccccc2)n1 (centres undefined)	x	i	-4	0	-1	x	x	x
CCC(C)(C)NC(=S)Nc1ccc(-c2nc3ccc(C)cc3s2)cc1	3	x	11*	-139	-5	10*	24*	x
Cc1cccc(CC2S/C(=N/c3cccc(C)n3)NC2=O)c1 (centres undefined)	-3	i	13*	16	16	18*	24*	x
N#Cc1nc(-c2ccc(OCc3ccccc3)cc2)oc1N1CCC(C(N)=O)CC1	4	i	9.5*	-11	41*	9.1*	16*	8
Cc1ccc(-c2nc3cccnc3s2)cc1NS(C)(=O)=O	1	i	9.2*	-54	0	29*	34*	x
COc1ccc(N2C(=O)c3n[nH]c(C(C)C)c3C2c2ccc(F)cc2)cc1 (centres undefined)	x	x	-1	x	2	x	x	x
CN(CC1CCCN(CCc2ccc(Cl)cc2)C1)C(=O)c1ccco1 (centres undefined)	-5	i	-1	-8	-1	x	x	x
COc1cc2ccccc2cc1C(=O)N/N=C/c1cccnc1	0	i	-3	-39	1	x	x	x
CCOc1ccc(C(=O)Nc2nc(C)c(C(=O)OC)s2)cc1	0	i	12*	-95	50*	38*	71*	81*	RORg counter=i
O=C(N[C@H](C(=O)N1CCC[C@H]1C(=O)NC1CCCC1)C1CCCCC1)C1CCCC1	x	x	-1	x	0	x	x	x
Cc1ccc2[nH]c(=O)c(COC(=O)c3cccs3)cc2c1	18	i	18*	-39	33*	50*	66*	21*
CCCC(C(=O)NC(C)(C)C)N(Cc1ccc(F)cc1)C(=O)c1snc(C(N)=O)c1N (centres undefined)	-2	i	0	10	1	x	x	x
Cc1cc(NC(=O)CSc2nc3ccccc3c(=O)n2Cc2ccc(F)cc2)no1	-1	i	42*	-26	52*	62*	65*	26*
Cc1ccc(S(=O)(=O)c2cn(CC(=O)Nc3ccccc3)c3ccc(F)cc3c2=O)cc1	-3	i	14*	-46	-8	17*	25*	x
COc1ccc(NC(=O)C2CCN(S(=O)(=O)c3ccc(N4CCCC4=O)cc3)CC2)c(OC)c1	-1	i	2	11	-1	x	x	x
Cc1onc(-c2c(F)cccc2Cl)c1C(=O)Nc1nnc(C2CC2)s1	1	i	0	-3	-3	x	x	x
SMILES	NR2E3 ag-1	Neddylation inh	PG9 binder	NR2E3 ag-2	Rev-erbA mod	PG9 bind confirm	PGV04 Ab binding	Rev-erbA confirm	others
O=C(CSc1nc2nc3c(cc2c(=O)n1-c1ccccc1)CCCC3)Nc1ccccc1	0	i	18*	-7	27*	31*	46*	20*
CC(=O)NCCNc1nc2c(-c3cccc(C(F)(F)F)c3)nnn2c2ccccc12	2	i	25*	-18	69*	15*	57*	3
COc1ccc(-n2nc(C(=O)NCC(=O)NCc3ccc(F)cc3)c3ccccc3c2=O)cc1OC	-294	i	28*	-3	54*	34*	49*	39*	RORg counter=>40
Cc1cccc2cc(C#N)c(SCC(=O)Nc3ccccc3N3CCOCC3)nc12	5	i	17*	-15	48*	17*	39*	44*	RORg counter=>40
COc1ccc(C)c2sc(=NC(=O)c3ccccc3)n(C)c12	2	i	12*	-86	58*	8	10*	2
COC(=O)[C@H]1C[C@@]2(c3ccccc3)c3ccccc3N(S(=O)(=O)c3ccccc3)[C@H]2N1	x	x	x	x	-3	x	x	x
CC1(C(=O)NS(=O)(=O)c2ccc(F)cc2F)CCN1C(=O)c1ccc(C2CCCCC2)cc1 (centres undefined)	x	i	-3	-1	-14	x	x	x
COc1cc2c(cc1OC)-c1cc(Nc3ccc(C)cc3)nc(=O)n1CC2	0	i	0	5	-4	x	x	x
COc1ccc(NC(=O)NNC(=O)COc2ccc3cc(Br)ccc3c2)c(OC)c1	-23	i	61*	-28	118*	63*	74*	111*	RORg counter=>40
CC(=Nc1ccccc1)C1=C(O)C(Cc2cccc(F)c2)NC1=O (centres undefined)	x	i	0	20	1	x	x	x
CC1(C(=O)NS(=O)(=O)c2cccc(F)c2)CCN1C(=O)Cc1cccc2ccccc12 (centres undefined)	x	i	0	-13	0	x	x	x
COC(=O)Cn1c(=NC(=O)c2ccc(OC)cc2)sc2cc(OC)ccc21	1	i	64*	-9	34*	49*	60*	-3
